# Results as given in paper PMC2711440 (Nature, 2009).
# Experiments:
# Type in all cases: cell-based
# [1] = test system: NR1wt/NR2A-(2D NTD+L) receptors; test: Kinetics of inhibition by MK-801, oocyte voltage-clamp; conditions: NR2A-(2D NTD+L) vs NR2Awt
# NR1wt/NR2Dwt receptors [2] = molecular target: T1, NR1wt/NR2Dwt receptors (Rattus norvegicus, UniProt P35439+Q62645); test: as above; conditions: trace of Fig. 1f
# [3] = test system: NR1wt/NR2D-ΔNTD receptors; test: as above; conditions: trace of Fig. 1f
# [4] = test system: NR1wt/NR2D-(2A NTD+L) receptors; test: as above; conditions: trace of Fig. 1f
# [5] = test system: NR1-A652C/NR2A-(2D NTD+L) receptors; test: MTSEA-induced potentiation of currents; conditions: NR2A-(2D NTD+L) vs NR2Awt
# NR1-A652C/NR2D receptors = NR1-A652C/NR2D receptors (Homo sapiens, UniProt O15399+Q05586, A652C); test: MTSEA-induced potentiation of currents; conditions: NR2D-containing receptors (NR1-A652C)
# [6] = test system: NR1-A652C/NR2D-ΔNTD receptors; test: MTSEA-induced potentiation of currents; conditions: NR2D-ΔNTD vs NR2D
# NR1wt/NR2Awt receptors = NR1wt/NR2Awt receptors (Homo sapiens, UniProt Q05586+Q12879); test: Zinc sensitivity
# Summary of the method: (§1)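 Two-electrode voltage clamp was run at −60 mV at room temperature on oocytes nuclear-injected with NR1 and NR2 cDNAs (10 ng/µl, 1:1). […] Free zinc was buffered with tricine 10 mM (1 nM–1 µM) or ADA 1 mM (0.1–100 nM), and "0" zinc contained 10 µM DTPA. Dose-response curves gave IC50 and maximal inhibition.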
# NR1wt/NR2Bwt receptors = NR1wt/NR2Bwt receptors (Homo sapiens, UniProt Q05586+Q13224); test: Zinc sensitivity
# Summary of the method: as §1
# NR1wt/NR2Dwt receptors [7] = molecular target: T1, NR1wt/NR2Dwt receptors; test: Zinc sensitivity
# Summary of the method: as §1
# [8] = molecular target: NR1wt/NR2B-(2A NTD) receptors; test: Zinc sensitivity
# Summary of the method: as §1
# [9] = molecular target: NR1wt/NR2B-(2A NTD+L) receptors; test: Zinc sensitivity
# Summary of the method: as §1
# [10] = molecular target: NR1wt/NR2D-(2A NTD+L) receptors; test: Zinc sensitivity
# Summary of the method: as §1
# [11] = test system: receptors incorporating NR1wt and NR2Awt, NR2Bwt, NR2Dwt, NR2B-(2A NTD), NR2B-(2A NTD+L) or NR2D-(2A NTD+L); test: Zinc sensitivity; conditions: zinc dose-response, all constructs of Fig. 3a
# Summary of the method: as §1
# T1 sequence (Q62645 28-1323, other chains not shown): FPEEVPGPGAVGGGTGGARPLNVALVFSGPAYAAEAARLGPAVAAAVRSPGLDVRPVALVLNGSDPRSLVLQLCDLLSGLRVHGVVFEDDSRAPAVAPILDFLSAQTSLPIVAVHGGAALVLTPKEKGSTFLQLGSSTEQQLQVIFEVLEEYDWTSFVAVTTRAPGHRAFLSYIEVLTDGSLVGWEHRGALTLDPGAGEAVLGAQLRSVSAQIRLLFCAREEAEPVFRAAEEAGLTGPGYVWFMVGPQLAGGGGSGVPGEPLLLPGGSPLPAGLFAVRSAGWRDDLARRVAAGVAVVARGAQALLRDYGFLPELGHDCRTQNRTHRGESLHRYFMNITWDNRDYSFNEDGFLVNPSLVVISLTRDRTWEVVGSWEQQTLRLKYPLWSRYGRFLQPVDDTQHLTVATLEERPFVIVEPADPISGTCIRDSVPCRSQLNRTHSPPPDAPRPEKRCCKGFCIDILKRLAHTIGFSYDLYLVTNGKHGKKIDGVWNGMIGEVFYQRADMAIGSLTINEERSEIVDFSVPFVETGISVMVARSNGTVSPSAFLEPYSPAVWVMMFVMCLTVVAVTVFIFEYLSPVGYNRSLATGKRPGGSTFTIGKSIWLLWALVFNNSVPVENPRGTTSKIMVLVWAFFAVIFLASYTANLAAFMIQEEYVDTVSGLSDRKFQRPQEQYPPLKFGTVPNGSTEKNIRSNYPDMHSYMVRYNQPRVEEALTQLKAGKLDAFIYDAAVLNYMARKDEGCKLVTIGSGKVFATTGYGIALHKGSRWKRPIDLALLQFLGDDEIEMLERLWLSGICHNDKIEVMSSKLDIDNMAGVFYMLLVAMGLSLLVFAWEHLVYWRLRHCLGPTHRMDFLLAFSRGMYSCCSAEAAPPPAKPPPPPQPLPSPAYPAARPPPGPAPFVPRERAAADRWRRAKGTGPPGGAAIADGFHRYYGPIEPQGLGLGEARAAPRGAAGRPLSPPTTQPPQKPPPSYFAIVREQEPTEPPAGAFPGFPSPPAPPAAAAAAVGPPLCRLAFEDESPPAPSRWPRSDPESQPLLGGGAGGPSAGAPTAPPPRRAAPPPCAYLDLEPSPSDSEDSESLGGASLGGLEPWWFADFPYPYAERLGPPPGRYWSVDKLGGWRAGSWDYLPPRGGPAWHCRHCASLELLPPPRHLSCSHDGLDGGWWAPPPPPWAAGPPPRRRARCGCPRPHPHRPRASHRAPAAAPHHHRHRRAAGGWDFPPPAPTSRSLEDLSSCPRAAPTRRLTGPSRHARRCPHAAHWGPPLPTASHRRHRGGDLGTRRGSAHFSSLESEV
# NR1wt/NR2Awt receptors, sequence (Q12879 23-1464, other chains not shown): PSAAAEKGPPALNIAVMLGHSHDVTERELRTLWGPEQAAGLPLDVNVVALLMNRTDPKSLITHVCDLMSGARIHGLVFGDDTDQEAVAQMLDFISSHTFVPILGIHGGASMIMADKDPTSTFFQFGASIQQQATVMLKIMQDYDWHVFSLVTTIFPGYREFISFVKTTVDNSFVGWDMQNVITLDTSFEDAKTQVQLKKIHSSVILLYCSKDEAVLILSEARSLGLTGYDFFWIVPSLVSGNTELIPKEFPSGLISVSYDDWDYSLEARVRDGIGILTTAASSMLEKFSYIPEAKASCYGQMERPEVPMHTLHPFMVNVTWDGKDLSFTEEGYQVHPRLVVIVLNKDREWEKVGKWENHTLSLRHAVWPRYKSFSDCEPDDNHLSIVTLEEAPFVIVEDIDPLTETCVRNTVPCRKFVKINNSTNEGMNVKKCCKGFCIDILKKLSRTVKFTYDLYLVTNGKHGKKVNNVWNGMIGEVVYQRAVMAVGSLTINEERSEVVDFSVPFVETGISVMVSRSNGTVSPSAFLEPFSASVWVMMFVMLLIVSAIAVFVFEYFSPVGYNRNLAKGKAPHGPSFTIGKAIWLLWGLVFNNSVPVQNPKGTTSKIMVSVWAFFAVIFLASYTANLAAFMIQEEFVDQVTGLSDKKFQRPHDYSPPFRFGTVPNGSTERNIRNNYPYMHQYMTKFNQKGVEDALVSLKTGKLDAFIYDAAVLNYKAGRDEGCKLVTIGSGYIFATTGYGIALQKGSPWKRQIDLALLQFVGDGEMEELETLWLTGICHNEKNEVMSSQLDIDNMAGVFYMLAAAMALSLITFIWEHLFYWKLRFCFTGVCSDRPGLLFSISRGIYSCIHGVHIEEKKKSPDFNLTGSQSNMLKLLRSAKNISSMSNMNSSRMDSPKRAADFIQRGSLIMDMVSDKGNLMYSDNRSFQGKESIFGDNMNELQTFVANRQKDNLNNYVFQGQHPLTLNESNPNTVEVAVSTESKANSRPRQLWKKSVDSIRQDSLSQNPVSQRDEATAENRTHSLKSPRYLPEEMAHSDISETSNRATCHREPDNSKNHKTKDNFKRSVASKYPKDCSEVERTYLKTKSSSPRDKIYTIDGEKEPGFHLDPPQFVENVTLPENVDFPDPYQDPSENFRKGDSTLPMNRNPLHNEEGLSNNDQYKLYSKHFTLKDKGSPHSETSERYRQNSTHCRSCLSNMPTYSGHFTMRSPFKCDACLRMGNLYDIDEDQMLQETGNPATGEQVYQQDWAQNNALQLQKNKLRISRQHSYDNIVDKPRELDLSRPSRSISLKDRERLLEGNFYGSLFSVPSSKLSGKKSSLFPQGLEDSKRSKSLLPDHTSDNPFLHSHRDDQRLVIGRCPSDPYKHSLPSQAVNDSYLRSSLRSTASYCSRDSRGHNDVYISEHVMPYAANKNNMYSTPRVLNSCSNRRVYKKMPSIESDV
# NR1wt/NR2Bwt receptors, sequence (Q13224 27-1484, other chains not shown): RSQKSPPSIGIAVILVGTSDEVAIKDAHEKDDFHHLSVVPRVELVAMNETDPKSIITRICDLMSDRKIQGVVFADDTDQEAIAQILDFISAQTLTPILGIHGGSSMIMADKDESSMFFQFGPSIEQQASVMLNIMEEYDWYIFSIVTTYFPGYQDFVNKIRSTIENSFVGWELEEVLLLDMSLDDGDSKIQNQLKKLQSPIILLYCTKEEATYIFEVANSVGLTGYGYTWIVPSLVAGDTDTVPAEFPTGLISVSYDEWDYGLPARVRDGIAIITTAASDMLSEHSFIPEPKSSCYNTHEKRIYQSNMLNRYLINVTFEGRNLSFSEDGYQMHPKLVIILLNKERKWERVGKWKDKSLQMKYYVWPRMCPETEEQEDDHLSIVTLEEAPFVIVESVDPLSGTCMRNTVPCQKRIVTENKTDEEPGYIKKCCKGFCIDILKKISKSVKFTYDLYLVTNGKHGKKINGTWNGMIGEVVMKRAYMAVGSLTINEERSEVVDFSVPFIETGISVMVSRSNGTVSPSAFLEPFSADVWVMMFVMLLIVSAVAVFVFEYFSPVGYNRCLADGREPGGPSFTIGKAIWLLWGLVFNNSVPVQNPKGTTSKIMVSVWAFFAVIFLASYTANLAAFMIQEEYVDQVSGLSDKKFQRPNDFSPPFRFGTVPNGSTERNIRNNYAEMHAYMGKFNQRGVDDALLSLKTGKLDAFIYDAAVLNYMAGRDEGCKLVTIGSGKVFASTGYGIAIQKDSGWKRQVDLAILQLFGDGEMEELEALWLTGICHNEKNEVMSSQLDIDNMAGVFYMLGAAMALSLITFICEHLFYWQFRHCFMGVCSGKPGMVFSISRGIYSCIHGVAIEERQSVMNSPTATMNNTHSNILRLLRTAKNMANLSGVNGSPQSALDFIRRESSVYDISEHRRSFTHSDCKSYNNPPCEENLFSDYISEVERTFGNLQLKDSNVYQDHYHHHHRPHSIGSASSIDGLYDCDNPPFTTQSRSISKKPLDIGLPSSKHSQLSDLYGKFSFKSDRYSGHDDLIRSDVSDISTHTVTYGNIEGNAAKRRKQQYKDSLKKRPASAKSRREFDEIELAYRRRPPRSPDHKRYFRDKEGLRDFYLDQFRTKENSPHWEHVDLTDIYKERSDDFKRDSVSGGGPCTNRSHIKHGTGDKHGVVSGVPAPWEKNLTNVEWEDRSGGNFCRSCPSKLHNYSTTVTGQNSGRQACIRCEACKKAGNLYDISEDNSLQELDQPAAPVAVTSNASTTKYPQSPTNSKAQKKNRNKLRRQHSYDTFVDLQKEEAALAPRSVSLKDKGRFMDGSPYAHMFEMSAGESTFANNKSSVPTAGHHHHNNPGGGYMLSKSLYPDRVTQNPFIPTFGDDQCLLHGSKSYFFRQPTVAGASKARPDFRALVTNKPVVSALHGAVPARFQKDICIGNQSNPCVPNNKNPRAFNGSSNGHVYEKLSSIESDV
structure (smiles),measurement,setting,value
C[C@]12N[C@H](Cc3ccccc31)c1ccccc12 [MK-801],MK-801 inhibition slower than at NR2Awt-containing receptors,[1],15 fold
same,τon of inhibition by MK-801,NR1wt/NR2Dwt receptors [2],32 s
same,τon of inhibition by MK-801,[3],5.7 s
same,τon of inhibition by MK-801,[4],1.6 s
"Br.CS(=O)(=O)SCCN [MTSEA, 2-aminoethylmethanethiosulfonatehydrobromide]",Higher MTSEA-potentiation than NR2Awt-containing receptors,[5],17 fold
same,MTSEA-induced potentiation,NR1-A652C/NR2D receptors,~ 300 fold
same,Decrease in MTSEA potentiation on deleting the NR2D-NTD,[6],4 fold
"[Zn+2] [Zinc, zinc]",IC50,NR1wt/NR2Awt receptors,7.5 nM
same,Inhibmax,NR1wt/NR2Awt receptors,81%
same,IC50,NR1wt/NR2Bwt receptors,720 nM
same,Inhibmax,NR1wt/NR2Bwt receptors,98%
same,IC50,NR1wt/NR2Dwt receptors [7],7800 nM
same,Inhibmax,NR1wt/NR2Dwt receptors [7],100%
same,IC50,[8],0.2 nM
same,Inhibmax,[8],83%
same,IC50,[9],5.4 nM
same,Inhibmax,[9],86%
same,IC50,[10],1.5 nM
same,Inhibmax,[10],90%
same,nH,[11],0.9–1.2
